The text below walks through data of ChEMBL document CHEMBL1165950, “Design and synthesis of new potent anticancer pyrazoles with high FLT3 kinase inhibitory selectivity” (Bioorg Med Chem, 2010).

The target in test [1] is Receptor-type tyrosine-protein kinase FLT3 (Homo sapiens) (UniProt P36888). Kind of test: Inhibition of FLT3 at 10 uM by HotSpot assay.
The target in test [2] is Receptor-type tyrosine-protein kinase FLT3 (Homo sapiens, UniProt P36888). Briefly: Inhibition of FLT3 by HotSpot assay.
Chain of Receptor-type tyrosine-protein kinase FLT3 (P36888 whole entry): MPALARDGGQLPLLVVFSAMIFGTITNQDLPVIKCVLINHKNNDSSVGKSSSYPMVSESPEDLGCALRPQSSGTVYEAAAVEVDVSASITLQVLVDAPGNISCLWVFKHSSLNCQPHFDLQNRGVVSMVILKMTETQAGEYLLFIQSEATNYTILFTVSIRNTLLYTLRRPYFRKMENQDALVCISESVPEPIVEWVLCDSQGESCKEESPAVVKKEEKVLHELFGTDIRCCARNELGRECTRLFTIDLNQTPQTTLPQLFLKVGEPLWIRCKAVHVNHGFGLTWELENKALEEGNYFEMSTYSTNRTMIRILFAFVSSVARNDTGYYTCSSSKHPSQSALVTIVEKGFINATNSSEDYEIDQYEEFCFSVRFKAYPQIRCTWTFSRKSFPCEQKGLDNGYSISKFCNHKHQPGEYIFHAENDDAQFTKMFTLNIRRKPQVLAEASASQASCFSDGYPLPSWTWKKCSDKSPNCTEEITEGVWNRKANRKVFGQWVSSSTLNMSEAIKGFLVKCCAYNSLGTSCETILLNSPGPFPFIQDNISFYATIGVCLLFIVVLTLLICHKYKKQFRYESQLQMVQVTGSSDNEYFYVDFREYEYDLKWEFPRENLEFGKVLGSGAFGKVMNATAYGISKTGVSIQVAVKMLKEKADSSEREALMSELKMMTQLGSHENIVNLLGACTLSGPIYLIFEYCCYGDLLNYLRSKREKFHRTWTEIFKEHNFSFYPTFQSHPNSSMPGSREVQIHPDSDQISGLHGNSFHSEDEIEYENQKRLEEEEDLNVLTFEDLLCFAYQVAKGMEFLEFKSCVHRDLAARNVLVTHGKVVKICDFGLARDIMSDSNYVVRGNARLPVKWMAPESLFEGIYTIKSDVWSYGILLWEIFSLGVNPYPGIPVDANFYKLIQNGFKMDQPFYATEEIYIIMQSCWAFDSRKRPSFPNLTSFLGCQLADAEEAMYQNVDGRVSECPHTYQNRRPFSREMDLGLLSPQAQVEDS
Test [3] has as its system SF-295. Briefly: Cytotoxicity against human SF295 cells assessed as cell growth at 10 uM after 48 hrs by sulforhodamine B assay. Format: functional. As to conditions: SF-295, 48 h, read-out: Activity.
In test [4] the test system is PC-3. Kind of test: Cytotoxicity against human PC3 cells assessed as cell growth at 10 uM after 48 hrs by sulforhodamine B assay. To be noted: PC-3, 48 h, read-out: Activity. Format: functional. (In general: Sulforhodamine B stains cellular protein and so reports cell mass.)
Test [5] deals with SK-MEL-5. Kind of test: Cytotoxicity against human SK-MEL-5 cells assessed as cell growth at 1 uM after 48 hrs by sulforhodamine B assay. Format: functional. As to conditions: SK-MEL-5, 48 h, read-out: Activity.
Test [6] deals with SK-MEL-28. Briefly: Cytotoxicity against human SK-MEL-28 cells assessed as cell growth at 10 uM after 48 hrs by sulforhodamine B assay. Format: functional. As to conditions: SK-MEL-28, 48 h, read-out: Activity.
Test [7] concerns SK-MEL-28. Kind of test: Growth inhibition of human SK-MEL-28 cells after 48 hrs by sulforhodamine B assay. The test is classed as functional. As to conditions: SK-MEL-28, 48 h; for CC50: read-out: LC50 (the source's name). A digest of the protocol: (§1)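 NCI 60-cell screen, five-dose mode. Cells grown in RPMI 1640 with 5% FBS and 2 mM L-glutamine and plated at 5000-40,000 cells/well according to doubling time. After 24 h preincubation, a Tz plate was TCA-fixed. Five concentrations (10-fold or 1/2 log dilutions) were applied for 48 h at 37 °C. SRB staining read at 515 nm. IC50 taken from [(Ti-Tz)/(C-Tz)]×100 = 50.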

Test [8] has as its system NCI-H226. Kind of test: Cytotoxicity against human NCI-H226 cells assessed as cell growth at 100 nM after 48 hrs by sulforhodamine B assay. Format: functional. As to conditions: NCI-H226, 48 h, read-out: Activity.
Test [9] concerns MCF7. Kind of test: Cytotoxicity against human MCF7 cells assessed as cell growth at 10 uM after 48 hrs by sulforhodamine B assay. The test is classed as functional. To be noted: MCF7, 48 h, read-out: Activity.
The test system of test [10] is SF-295. Kind of test: Cytotoxicity against human SF295 cells assessed as cell growth at 100 nM after 48 hrs by sulforhodamine B assay. As to conditions: SF-295, 48 h, read-out: Activity. Format: functional.
Test [11] relates to SR. Kind of test: Growth inhibition of human SR cells after 48 hrs by sulforhodamine B assay. The test is classed as functional. A digest of the protocol:
as §1

The test system of test [12] is RXF 393. Kind of test: Cytotoxicity against human RXF393 cells assessed as cell growth at 100 nM after 48 hrs by sulforhodamine B assay. As to conditions: RXF 393, 48 h, read-out: Activity. The test is classed as functional.
Test [13] has as its system SR. Kind of test: Cytotoxicity against human SR cells assessed as cell growth at 1 uM after 48 hrs by sulforhodamine B assay. To be noted: read-out: Activity. The test is classed as functional.
Test [14] deals with RXF 393. Kind of test: Growth inhibition of human RXF393 cells after 48 hrs by sulforhodamine B assay. The test is classed as functional. To be noted: RXF 393, 48 h. In a few lines:
as §1

Chain of Receptor-type tyrosine-protein kinase FLT3 (Homo sapiens) (P36888 whole entry): as above

For `COc1cc(C)cc(-c2c(-c3ccnc(-c4ccc(N(C)C)cc4)c3)cnn2CC#N)c1`, the inhibition in [1] is 82.3%. Besides, in [2], the IC50 is 1.74 µM. For the same molecule, the growth at 10 µM is -30% in [3] and 4% in test [4]. Further, the growth at 1 µM in test [5] was -31%.

On to `COc1cc(C)cc(-c2c(-c3ccnc(-c4ccc(C(C)=O)cc4)c3)cnn2CC#N)c1`, for which the growth at 10 µM in [6] was found to be 46%; in test [9], 17%; in test [3] it was 35%; in test [4], 27%. Further, the values for the GI50 in test [7], in test [11] and in test [14] were 7.66 µM, 2.87 µM and 2.32 µM, respectively. Besides, the total growth inhibition concentration (TGI) in [7] is greater than 100 µM; in [11] it was greater than 100 µM; in test [14], 6.02 µM. For the same molecule, in test [7], the CC50 is greater than 100 µM. The figures for the growth at 0.1 µM in [8], in test [10] and in test [12] were 96%, 85% and 94%, respectively. Moreover, in test [11], the LC50 (concentration killing 50% of cells) is greater than 100 µM. Moreover, the growth at 1 µM is 18% in test [13] and -37% in test [5]. In addition, the LC50 (concentration killing 50% of the starting cells) in [14] was greater than 100 µM.

Turning to `Cc1cc(O)cc(-c2nn(CC#N)cc2-c2ccnc(-c3ccc(N(C)C)cc3)c2)c1`, the growth at 10 µM in test [6] is -31%; in test [9] it was -61%; in [3] it was -54%; in [4], -9%. Further, the GI50 in test [7] came out at 5.22 µM; in test [11], 2.64 µM; in [14], 2.87 µM. Further, the concentration for total growth inhibition (TGI) was 32.4 µM in test [7], greater than 100 µM in test [11] and 61.4 µM in test [14]. Moreover, the CC50 in [7] was greater than 100 µM. Further, the figures for the growth at 0.1 µM in test [8], in [10] and in [12] were 100%, 78% and 120%, respectively. In [11], the LC50 (concentration killing 50% of cells) is greater than 100 µM. The growth at 1 µM is 17% in [13] and -26% in test [5]. In test [14], this molecule displayed an LC50 (concentration killing 50% of the starting cells) greater than 100 µM.

As to `COc1cc(C)cc(-c2nn(CC#N)cc2-c2ccnc(-c3ccc(N(C)C)cc3)c2)c1`, the growth at 10 µM is 13% in test [6], -13% in [9] and -32% in test [3]. The values for the GI50 in [7], in [11] and in test [14] were 0.776 µM, 0.461 µM and 0.258 µM, respectively. The values for the TGI in test [7], in test [11] and in [14] were greater than 100 µM, greater than 10 µM and 0.633 µM, respectively. The CC50 in test [7] is greater than 100 µM. The growth at 0.1 µM in test [8] is 49%; in test [10] it was 3%; in test [12], -25%. This molecule also displayed an LC50 (concentration killing 50% of cells) in test [11] greater than 100 µM. Moreover, the growth at 1 µM in test [13] was 18%; in test [5] it was -40%. Also, the LC50 (concentration killing 50% of the starting cells) in test [14] is greater than 100 µM.

`COc1cc(C)cc(-c2nn(CC#N)cc2-c2ccc(-c3cccc(C(C)=O)c3)nc2)c1`: the growth at 10 µM was -1% in [6], -28% in [9] and 1% in test [4]. In addition, the GI50 in [7] stood at 3.63 µM; in test [11] it was 1.62 µM; in test [14], 1.49 µM. The total growth inhibition concentration (TGI) was 93.6 µM in test [7], greater than 100 µM in test [11] and 3.59 µM in [14]. Also, in [7], the CC50 is greater than 100 µM. For the same molecule, the growth at 0.1 µM in test [8] stood at 86%; in [10], 75%; in [12], 73%. The molecule further yielded an LC50 (concentration killing 50% of cells) in [11] greater than 100 µM. Besides, the values for the growth at 1 µM in test [13] and in [5] were 22% and -13%, respectively. The molecule also had an LC50 (concentration killing 50% of the starting cells) in test [14] of 8.62 µM.

Regarding `Cc1cc(O)cc(-c2nn(CC#N)cc2-c2ccnc(-c3ccc(Oc4ccccc4)cc3)c2)c1`, the growth at 10 µM in [6] was -100%; in [9], -82%; in test [3], -61%; in test [4], -60%. For the same molecule, the GI50 was found to be 4.92 µM in [7], 3.77 µM in test [11] and 2.08 µM in test [14]. Besides, the TGI in [7] was 17 µM; in test [11] it was 37.2 µM; in [14] it was 4.31 µM. Besides, the CC50 in test [7] came out at 41.4 µM. Besides, the growth at 0.1 µM turned out to be 95% in test [8], 87% in test [10] and 101% in test [12]. This molecule displayed an LC50 (concentration killing 50% of cells) in test [11] greater than 100 µM. Also, the growth at 1 µM in test [13] amounted to 16%. In test [14], this molecule showed an LC50 (concentration killing 50% of the starting cells) of 8.92 µM.

The inhibition is the relative decrease from the control value, in per cent. Low readings indicate a response near the control, high ones a response far below the control. As usually defined, the IC50 is the midpoint of a concentration-inhibition curve. For orientation: GI50 means the concentration at which growth is held to half of that of the control. A low value points to more potent growth inhibition. The term TGI denotes the concentration at which net growth stops. Low values mean greater sensitivity of the cells, high ones lower sensitivity of the cells.
